The list is not random: actives were taken first. Their share in the collection is about 4.1%.
SMARCA2 act: SMARCA2 function activation, primary screen; 370,000 tested, 1% active; activation, % at 9.1 µM; MG213 cells, MMTV-luciferase reporter, dexamethasone, overnight; AID 652017; in the data active means activation above about 7.8%;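 further: 0% = vehicle wells and 100% = reference activator wells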
Efflux pump mplx: blocks antifungal efflux pumps in multiplex yeast assay. S. cerevisiae Candida pump triplex, Nile Red efflux. 330,000 tested, 0.44% active. AID 485275. inhibition, % at 10 µM;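 active means plate passing quality check with inhibition over a set limit, or well fluorescence over plate mean plus 4 SD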;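 further: Nile Red retained in pooled yeast measured as flow cytometry median fluorescence; 0% = buffer negative control and 100% = Enniatin B positive control; higher means more Nile Red kept so more efflux inhibition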
Tb MetRS inh: blocks T. brucei methionyl-tRNA synthetase activity. purified T. brucei MetRS, ATP depletion, Kinase-Glo luminescence. inhibition, % at 11.9 µM. 360,000 tested, 0.4% active. AID 624268;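 active means inhibition above a per-plate cutoff of the control wells' mean inhibition plus 3 SD, cut at about 5.5% in these data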;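 further: 0% = DMSO wells median and 100% = median of wells with control inhibitor compound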
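Material: T. brucei methionyl-tRNA synthetase, purified; reagent: substrates ATP, L-methionine and bulk Escherichia coli tRNA; dosing: 11.9 µM single point; timing: 15 min plus 2 h at 25 °C; detection: luminescence of leftover ATP; evaluation: % inhibition; control set: DMSO-only wells as low control; replicates: singlicate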
AHR activator: activates the human aryl hydrocarbon receptor | P35869 | activation, % at 5 µM | 320,000 tested, 2.5% active | AHR-responsive luciferase reporter cells, luminescence; in the data active means activation above about 47%;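 further: 0% = vehicle wells and 100% = reference agonist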
TAG inh: inhibitors of triacylglycerol accumulation | H9c2 cells, Nile Red lipid (TAG) fluorescence; cells loaded with 200 µM oleic acid | inhibition, % at 12.5 µM | 230,000 tested, 0.66% active | AID 651582;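 active means pattern-corrected inhibition of lipid staining of at least 50% with the nuclear-stain viability signal not falling by more than 50%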;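 further: 0% = DMSO wells and 100% = triacsin C control wells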
Active calls of the source: *; . = no result shown.

SMILES	SMARCA2 act	Efflux pump mplx	Tb MetRS inh	AHR activator	TAG inh
Brc1cccc(-c2nc(-c3ccncc3)no2)c1	7	0	-1	52*	-2
CCCCCCCCN1C(=O)[C@@H](CC(=O)N2CCSCC2)C[C@@]2(C(=O)OC)C1=C[C@H](C1CCCC1)O[C@@H]2C	-4	.	.	.	.
COc1ccccc1NC(=S)N(Cc1ccco1)Cc1cc2cccc(C)c2[nH]c1=O	2	0	-1	48*	.
CCC(C)CNC(=O)c1cn(C(C)c2ccccc2)nn1 (centres undefined)	-2	.	.	.	.
O=C(Nc1ccc2c(c1)OCO2)C1CCCN(S(=O)(=O)c2cccs2)C1 (centres undefined)	.	0	-1	66*	7
COc1ccc(CCN(C(=S)Nc2ccccc2)C2CC(=O)N(c3ccccc3)C2=O)cc1 (centres undefined)	1	0	16*	1	23
O=C1NC(c2ccncc2)Nc2ccccc21 (centres undefined)	-1	0	-1	12	.
CCCCOc1ccc(C(=O)n2ccc3ccc(-c4ccc5ccn(Cc6cccc(C(=O)OC)c6)c5c4)cc32)cc1	-1	.	.	.	.
CC(COc1ccc([N+](=O)[O-])cc1Cl)CN1CCC(C(O)(c2ccccc2)c2ccccc2)CC1 (centres undefined)	-3	.	.	.	.
COc1cccc(C(=O)Nc2c(F)cccc2F)c1	-2	0	0	2	-13
Cc1ccccc1NC(=O)C[C@H]1CC[C@H]2[C@@H](COc3ccc(NC(=O)Nc4ccccc4)cc3C(=O)N2C)O1	-3	.	.	.	.
O=C(N/N=C/c1cc2c(cc1Br)OCO2)c1cccnc1	3	0	0	48*	10
Fc1ccccc1Nc1nc(NCc2ccco2)nc(N2CCOCC2)n1	1	0	0	54*	.
COc1ccc(OC)c(NC(=O)C(=S)NC2CCCCC2)c1	-2	1	2	70*	-6
COc1ccc2[nH]c(N=Nc3ccccc3C)c(O)c2c1	-1	0	0	65*	-3
COc1cc(CC(=O)Nc2nccs2)cc(OC)c1OC	0	0	0	0	.
COCCOc1ccc(C(F)(F)F)cc1NC(=O)c1ccc(F)cc1	1	0	-1	54*	.
NC(=O)CCCn1c(C(=O)c2cc(Cl)c(N)c(Cl)c2)c2ccc([N+](=O)[O-])cc2[n+]1[O-]	3	0	0	77*	-18
Cc1ccccc1Cn1cc(NC(=O)c2cc(-c3ccco3)on2)cn1	3	0	0	57*	-16
c1ccc2c(Nc3nnc(-c4ccncc4)s3)cccc2c1	1	0	0	63*	.
O=C(/C=C/c1cccc(F)c1)Nc1ccc(S(=O)(=O)Nc2ncccn2)cc1	-1	0	1	54*	6
COC(=O)C1=C(C)N(Cc2cccc(C(F)(F)F)c2)C(=NCc2ccccc2C(F)(F)F)NC1c1cccc(F)c1 (centres undefined)	-3	.	.	.	.
Cc1ccc2oc(-c3cccc(NC(=O)C4CCCO4)c3)nc2c1 (centres undefined)	1	0	-2	72*	.
O=C1/C(=C/C=C/c2ccco2)SC(=S)N1c1ccc(O)cc1	0	0	1	0	-7
C=CCn1c(COc2ccccc2)nnc1SCC(=O)Nc1ccc(Oc2ccccc2)cc1	-2	.	.	.	.
SMILES	SMARCA2 act	Efflux pump mplx	Tb MetRS inh	AHR activator	TAG inh
COC(=O)C1=C(C)N(Cc2cccc(C(F)(F)F)c2)C(=NCc2ccc3c(c2)OCO3)NC1c1cccc(Cl)c1 (centres undefined)	-6	.	.	.	.
CN(CCO)c1ccc2c(c1)Oc1ccccc1CN(Cc1cn(Cc3ccc(F)cc3)nn1)S2(=O)=O	6	.	.	.	.
Cc1ccccc1OCCSc1nnc(-c2cccnc2)n1N	-1	0	-1	54*	18
O=C(/C=C/Nc1ccccc1Oc1ccccc1)c1ccco1	7.9*	0	0	3	1
O=C1c2[nH]nc(-c3ccccc3)c2C(c2ccc(F)cc2)N1Cc1ccccc1 (centres undefined)	2	.	.	.	.
O=[N+]([O-])c1ccc(/C=N/Nc2ccccn2)cc1	2	0	-2	8	.
C=CCCC1CN(Cc2ccc(OC)cc2)S(=O)(=O)c2c(NCc3cc(OC)c(OC)c(OC)c3)cccc2O1 (centres undefined)	-2	.	.	.	.
O=C(Cc1cccs1)Nc1nnc(SCc2ccc(Br)cc2)s1	1	0	0	48*	-5
Cc1ccccc1C[n+]1cccc2ccccc21	0	0	0	12	-27
CCCCCCCCN1C(=O)[C@@H](CC(=O)N2CCC(c3ccccc3)CC2)C[C@@]2(C(=O)OC)C1=C[C@H](C1CCCC1)O[C@@H]2C	4	.	.	.	.
O=Cc1c(-c2ccccc2)nc2ccccn12	6	0	0	89*	-9
CCC1=C(OC(=O)N(CC)CC)N2C(=O)OC(=NCCOC)[C@]2(Cc2ccccc2)[C@H]2C1=CC[C@H]1C(=O)N(CC)C(=O)[C@H]12	1	0	0	1	5
COC(=O)c1[nH]c2ccc(C)cc2c1NC(=O)C1=COCCO1	2	0	-1	68*	-8
O=C(/C=C/c1cccs1)N1CCc2ccccc21	1	0	-1	54*	.

Compound activity: PubChem BioAssay, several laboratories
